In ChEMBL document CHEMBL1155941, “Solid-phase synthesis and biological evaluation of a parallel library of 2,3-dihydro-1,5-benzothiazepines” (Bioorg Med Chem, 2008):

Experiments:
[1] = system: Agrobacterium tumefaciens; experiment: Inhibition of Agrobacterium tumefaciens-induced tumor growth in potato tuber disk after 21 days; type: functional, organism-based
How it was run: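 Potato disk bioassay: red-skinned potatoes surface-sterilized in 0.1% HgCl₂. Disks were inoculated with a 48-h culture of A. tumefaciens AT-10 containing test sample at 10, 100 or 1000 ppm. Tumors were counted under a dissecting microscope, with tests run in replicate. Percent inhibition came from the average tumor count per sample versus control; IC₅₀ was calculated by a literature procedure.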

Acetylcholinesterase = Acetylcholinesterase (Homo sapiens, UniProt P22303); experiment: Inhibition of AchE
Chain of Acetylcholinesterase (P22303 whole entry): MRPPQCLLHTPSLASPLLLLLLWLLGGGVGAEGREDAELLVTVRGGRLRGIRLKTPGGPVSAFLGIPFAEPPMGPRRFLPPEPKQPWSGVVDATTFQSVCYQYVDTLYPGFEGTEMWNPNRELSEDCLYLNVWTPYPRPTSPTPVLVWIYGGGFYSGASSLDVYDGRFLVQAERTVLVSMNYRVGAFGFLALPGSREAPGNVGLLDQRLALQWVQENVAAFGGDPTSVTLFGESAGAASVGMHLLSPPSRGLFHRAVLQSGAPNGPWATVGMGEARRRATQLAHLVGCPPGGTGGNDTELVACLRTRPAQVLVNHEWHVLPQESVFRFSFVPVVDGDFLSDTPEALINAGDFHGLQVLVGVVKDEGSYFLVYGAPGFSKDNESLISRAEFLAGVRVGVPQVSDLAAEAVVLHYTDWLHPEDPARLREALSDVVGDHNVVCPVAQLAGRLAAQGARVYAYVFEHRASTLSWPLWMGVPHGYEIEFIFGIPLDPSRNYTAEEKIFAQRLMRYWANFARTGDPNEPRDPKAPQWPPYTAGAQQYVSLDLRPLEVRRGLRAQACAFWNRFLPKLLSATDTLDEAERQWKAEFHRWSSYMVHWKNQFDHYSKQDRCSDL

[2] = system: Agrobacterium tumefaciens; experiment: Inhibition of Agrobacterium tumefaciens-induced tumor growth in potato tuber disk at 100 ppm after 21 days
[3] = system: Agrobacterium tumefaciens; experiment: Inhibition of Agrobacterium tumefaciens-induced tumor growth in potato tuber disk at 10 ppm after 21 days
Cholinesterase = Cholinesterase (Homo sapiens, UniProt P06276); experiment: Inhibition of BchE
Chain of Cholinesterase (P06276 whole entry): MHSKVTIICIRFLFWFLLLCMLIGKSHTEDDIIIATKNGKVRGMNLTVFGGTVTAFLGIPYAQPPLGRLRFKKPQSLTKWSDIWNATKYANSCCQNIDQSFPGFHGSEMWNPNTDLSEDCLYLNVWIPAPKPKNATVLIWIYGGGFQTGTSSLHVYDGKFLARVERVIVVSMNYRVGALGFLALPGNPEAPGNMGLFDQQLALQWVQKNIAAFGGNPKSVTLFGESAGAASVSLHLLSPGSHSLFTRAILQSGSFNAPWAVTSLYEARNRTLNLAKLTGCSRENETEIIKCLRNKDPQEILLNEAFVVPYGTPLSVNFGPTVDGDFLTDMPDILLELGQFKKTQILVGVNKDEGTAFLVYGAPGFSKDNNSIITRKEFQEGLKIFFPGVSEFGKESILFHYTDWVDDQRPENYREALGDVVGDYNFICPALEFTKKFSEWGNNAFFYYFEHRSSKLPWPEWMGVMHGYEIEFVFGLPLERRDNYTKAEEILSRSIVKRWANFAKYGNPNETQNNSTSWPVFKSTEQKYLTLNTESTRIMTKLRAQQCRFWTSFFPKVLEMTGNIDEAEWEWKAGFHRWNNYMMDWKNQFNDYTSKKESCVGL
How it was run: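 Ellman-type assay: enzyme, DTNB and test compound (dissolved in EtOH) were mixed in sodium phosphate buffer pH 8.0 and incubated 15 min at 25 °C. Reactions were run in triplicate. % inhibition = (E–S)/E × 100, where E is enzyme activity without compound. IC50 was derived from inhibition across increasing compound concentrations.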

[4] = system: Agrobacterium tumefaciens; experiment: Inhibition of Agrobacterium tumefaciens-induced tumor growth in potato tuber disk at 1000 ppm after 21 days
Escherichia coli = experiment: Antimicrobial activity against Escherichia coli ATCC 1522 assessed as inhibition zone diameter after 24 hrs by agar well diffusion method; type: functional
How it was run: (§1)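 Agar well diffusion: broth culture of about 10⁶ CFU/ml mixed into nutrient agar at 45 °C and poured into plates. 8-mm wells received test sample at 1 mg/ml in DMSO. DMSO was the negative control and roxithromycin (1 mg/ml) the positive control. Triplicate plates were incubated 37 °C, 24 h. Complete-inhibition zone diameter (mm) was measured, with growth inhibition referenced to roxithromycin.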

[5] = system: Bordetella bronchiseptica; experiment: Antimicrobial activity against Bordetella bronchiseptica ATCC 4617 assessed as inhibition zone diameter after 24 hrs by agar well diffusion method; type: functional; how it was run: as §1
Klebsiella aerogenes = experiment: Antimicrobial activity against Enterobacter aerogenes ATCC 13048 assessed as inhibition zone diameter after 24 hrs by agar well diffusion method; type: functional; how it was run: as §1
Micrococcus luteus = experiment: Antimicrobial activity against Micrococcus luteus assessed as inhibition zone diameter after 24 hrs by agar well diffusion method; type: functional; how it was run: as §1
[6] = system: Salmonella enterica subsp. enterica; experiment: Antimicrobial activity against Salmonella setubal ATCC 19196 assessed as inhibition zone diameter after 24 hrs by agar well diffusion method; type: functional, Salmonella enterica subsp. enterica serovar Setubal; how it was run: as §1

SMILES | IC50 [1] | IC50 (Acetylcholinesterase) | inhibition (INH) [2] | inhibition (INH) [3] | IC50 (Cholinesterase) | inhibition (INH) [4] | inhibition zone (IZ) (Escherichia coli) | inhibition zone (IZ) [5] | inhibition zone (IZ) (Klebsiella aerogenes) | inhibition zone (IZ) (Micrococcus luteus) | inhibition zone (IZ) [6]
CC[C@]1(O)C[C@H]2CN(CCc3c([nH]c4ccccc34)[C@@](C(=O)OC)(c3cc4c(cc3OC)N(C=O)[C@H]3[C@@](O)(C(=O)OC)[C@H](OC(C)=O)[C@]5(CC)C=CCN6CC[C@]43[C@@H]65)C2)C1 [VINCRISTINE] | 0.003 ppm |  |  |  |  |  |  |  |  |  | 
Oc1cccc(C2=Nc3ccccc3SC(c3ccccc3)C2)c1 (centres undefined) | 5.41 ppm | 40 µM | 97.8% | 72.3% | 1420 µM | 100% |  |  |  |  | 
Oc1cccc(C2=Nc3ccccc3SC(c3ccc(Cl)cc3)C2)c1 (centres undefined) | 9 ppm | 18.8 µM | 68% | 51.93% | 79.6 µM | 74.4% |  |  |  |  | 
COc1cc(C2CC(c3cccc(O)c3)=Nc3ccccc3S2)ccc1O (centres undefined) | 247.3 ppm |  | 40.4% | 36.1% |  | 95.7% | 9.5 mm | 10 mm | 11 mm | 10 mm | 10 mm
Oc1cccc(C2=Nc3ccccc3SC(c3ccc(Br)cc3)C2)c1 (centres undefined) | 61.5 ppm |  | 63.8% | 21.2% |  | 85.1% |  |  |  |  | 
COc1cccc(C2CC(c3cccc(O)c3)=Nc3ccccc3S2)c1 (centres undefined) | 3.28 ppm |  | 84.2% | 67.142% |  | 100% |  |  |  |  | 
COc1ccc(C2CC(c3cccc(O)c3)=Nc3ccccc3S2)cc1 (centres undefined) | 4.69 ppm |  | 78.7% | 57.4% |  | 100% |  |  |  |  | 
CC[C@H]1OC(=O)[C@H](C)[C@@H](O[C@H]2C[C@@](C)(OC)[C@@H](O)[C@H](C)O2)[C@H](C)[C@@H](O[C@@H]2O[C@H](C)C[C@H](N(C)C)[C@H]2O)[C@](C)(O)C[C@@H](C)/C(=N\OCOCCOC)[C@H](C)[C@@H](O)[C@]1(C)O [ROXITHROMYCIN] |  |  |  |  |  |  | 14 mm | 13 mm | 12 mm | 15 mm | 12 mm
Oc1cccc(C2=Nc3ccccc3SC(c3ccc(F)cc3)C2)c1 (centres undefined) | 1232 ppm |  | 34% | 25.5% |  | 40.4% |  |  |  |  | 
O=[N+]([O-])c1cccc(C2CC(c3cccc(O)c3)=Nc3ccccc3S2)c1 (centres undefined) | 26.2 ppm |  | 57.4% | 42.5% |  | 100% |  |  |  | 10 mm | 
Oc1ccc(C2CC(c3cccc(O)c3)=Nc3ccccc3S2)cc1 (centres undefined) | 237.9 ppm |  | 48.9% | 27.6% |  | 100% |  |  |  |  | 
COc1ccccc1/C=C/C(=O)c1cccc(O)c1 | 3.1 ppm |  |  |  |  |  |  |  |  |  | 
Cc1ccc(C2CC(c3cccc(O)c3)=Nc3ccccc3S2)cc1 (centres undefined) | 30.7 ppm | 49.4 µM | 72.3% | 65.9% | 75.2 µM | 87.2% |  |  |  |  | 
CN(C)c1ccc(C2CC(c3cccc(O)c3)=Nc3ccccc3S2)cc1 (centres undefined) | 192.5 ppm |  | 44.6% | 38.2% | 34.4 µM | 100% | 11 mm | 9 mm | 11 mm | 10 mm | 9 mm
COc1ccc(/C=C/C(=O)c2cccc(O)c2)cc1OC | 5.8 ppm |  |  |  |  |  |  |  |  |  | 
Oc1cccc(C2=Nc3ccccc3SC(c3ccncc3)C2)c1 (centres undefined) | 6.1 ppm |  | 80% | 55.1% |  | 100% |  |  |  |  | 
COc1ccccc1C1CC(c2cccc(O)c2)=Nc2ccccc2S1 (centres undefined) | 7.06 ppm |  | 87.1% | 81.42% | 4.65 µM | 98.5% |  |  |  |  | 
Oc1cccc(C2=Nc3ccccc3SC(c3cccnc3)C2)c1 (centres undefined) | 926.2 ppm |  | 38.2% | 29.7% |  | 51% |  |  |  |  | 
Oc1cccc(C2=Nc3ccccc3SC(c3cccc(Cl)c3)C2)c1 (centres undefined) | 14.01 ppm |  | 80.8% | 68% | 29.4 µM | 93.6% |  |  |  | 11.5 mm | 
Oc1cccc(C2=Nc3ccccc3SC(c3ccc(Br)s3)C2)c1 (centres undefined) | 11.2 ppm |  | 91.4% | 80.3% |  | 92.8% |  |  |  |  | 
COc1ccc(C2CC(c3cccc(O)c3)=Nc3ccccc3S2)cc1OC (centres undefined) | 8.23 ppm |  | 82.7% | 70.2% | 19.7 µM | 100% |  |  |  |  | 
Oc1cccc(C2=Nc3ccccc3SC(c3ccccc3Cl)C2)c1 (centres undefined) | 6.94 ppm |  | 93.6% | 74.4% |  | 95.7% |  |  |  |  | 
Oc1cccc(C2=Nc3ccccc3SC(c3ccccc3F)C2)c1 (centres undefined) | 295.5 ppm | 70.6 µM | 40.4% | 31.9% |  | 91.4% |  |  |  |  | 
Oc1cccc(C2=Nc3ccccc3SC(c3cccs3)C2)c1 (centres undefined) | 4.8 ppm | 5.9 µM | 100% | 87.2% | 3.97 µM | 100% |  |  |  |  | 
Oc1cccc(C2=Nc3ccccc3SC(c3cccc(O)c3)C2)c1 (centres undefined) | 179.3 ppm | 71.1 µM | 48.9% | 36.1% | 4.7 µM | 100% |  |  |  |  | 
